The results in this text go back to ChEMBL document CHEMBL3868616, “Synthesis and biological evaluation of hesperetin derivatives as agents inducing apoptosis” (2017).

Calls of active or inactive are those of the source. The rule behind the calls is not given here.

Test [1] can be described thus: Anticlonogenic activity in human HCT116 cells after 6 days by crystal violet staining based assay. The test is classed as functional. The conditions noted are these: HCT-116, 144 h. The method in brief: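 HCT116 colon cancer cells, long-term clonogenic survival assay. Compound exposure for six days at 0, 5, 10 and 20 µM (results section also lists 40 µM). Colonies stained with 0.1% crystal violet and quantified by densitometry. GI50 computed from the concentration–response data.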

The target of test [2] is Mitogen-activated protein kinase 8 (Homo sapiens) (UniProt P45983). In words: Increase in JNK1 phosphorylation at Thr183/Tyr185 residues in human HCT116 cells at 50 to 200 uM after 12 hrs by Western blot analysis. The test is classed as cell-based. The conditions noted are these: HCT-116. In outline:
(§1)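 HCT116 cells exposed to 0, 50, 100 or 200 µM for 1 and 12 h. Whole-cell lysates immunoblotted with an antibody specific for phospho-JNK1/2 (Thr183/Tyr185), with GAPDH as the internal loading control.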

Test [3] concerns HCT-116. Kind of test: Induction of apoptosis in human HCT116 cells assessed as late apoptotic cells at 50 uM after 24 hrs by FITC-annexin V/propidium iodide staining based fluorescence assay (reference value: 3%). The test is classed as functional.
The target of test [4] is Mitogen-activated protein kinase 9 (Homo sapiens) (UniProt P45984). In words: Increase in JNK2 phosphorylation at Thr183/Tyr185 residues in human HCT116 cells at 50 to 200 uM after 12 hrs by Western blot analysis. Type of test: cell-based. The conditions noted are these: HCT-116. The method in brief: as §1
Sequence of Mitogen-activated protein kinase 9 (Homo sapiens) (P45984 whole entry, looked up): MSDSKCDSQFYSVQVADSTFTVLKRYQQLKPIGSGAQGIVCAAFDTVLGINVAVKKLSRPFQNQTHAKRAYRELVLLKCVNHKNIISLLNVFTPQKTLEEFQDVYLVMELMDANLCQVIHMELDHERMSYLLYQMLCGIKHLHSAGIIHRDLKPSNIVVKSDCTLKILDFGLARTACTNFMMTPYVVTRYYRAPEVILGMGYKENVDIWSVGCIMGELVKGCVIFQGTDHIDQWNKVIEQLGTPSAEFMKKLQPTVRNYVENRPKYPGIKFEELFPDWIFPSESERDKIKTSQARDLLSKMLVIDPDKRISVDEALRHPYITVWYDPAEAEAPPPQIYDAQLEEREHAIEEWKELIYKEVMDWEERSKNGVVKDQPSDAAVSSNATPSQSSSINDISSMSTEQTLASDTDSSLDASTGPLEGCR
Test [5] concerns HCT-116. Kind of test: Induction of apoptosis in human HCT116 cells assessed as viable cells at 50 uM after 24 hrs by FITC-annexin V/propidium iodide staining based fluorescence assay (reference value: 90%). The test is classed as functional. The conditions noted are these: HCT-116, 24 h, read-out: Activity.
For test [6], the system named is HCT-116. Kind of test: Induction of apoptosis in human HCT116 cells assessed as early apoptotic cells at 50 uM after 24 hrs by FITC-annexin V/propidium iodide staining based fluorescence assay (reference value: 6%). The test is classed as functional.
Test [7] relates to HCT-116. In words: Induction of apoptosis in human HCT116 cells assessed as necrotic cells at 50 uM after 24 hrs by FITC-annexin V/propidium iodide staining based fluorescence assay (reference value: 2%). The test is classed as functional.
The nature of test [8]: Cytotoxicity against human HCT116 cells assessed as decrease in cell viability at 80 uM after 24 hrs by CCK-8 assay. The test is classed as functional, HCT-116. In outline: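 HCT116 cells seeded at 5 × 10^3 per well and treated 24 h at 10, 20, 40, 80 and 100 µM. Viability read with CCK-8 as absorbance at 450 nm. Compared with vehicle by one-way ANOVA followed by Sidak's multiple comparisons test.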

In test [9] the target is Mitogen-activated protein kinase 9 (Homo sapiens) (UniProt P45984). In words: Increase in JNK2 phosphorylation at Thr183/Tyr185 residues in human HCT116 cells at 50 to 200 uM measured up to 1 hr by Western blot analysis. Type of test: cell-based. The conditions noted are these: HCT-116. The method in brief:
as §1

For test [10], the system named is HCT-116. Kind of test: Induction of apoptosis in human HCT116 cells assessed as increase in PARP cleavage at 50 uM measured up to 24 hrs by immuno blot analysis. Type of test: functional, cell-based. The method in brief:
(§2)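 HCT116 cells exposed to 50 µM for 0, 12 and 24 h. Total cell lysates immunoblotted with antibodies against cleaved caspase-9, cleaved caspase-3 and PARP.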

The subject of test [11] is HCT-116. Kind of test: Induction of apoptosis in human HCT116 cells assessed as increase in caspase-9 cleavage at 50 uM by immuno blot analysis. Type of test: functional, cell-based. To be noted: TDE = time-dependent effect. The method in brief: as §2
The subject of test [12] is HCT-116. In words: Induction of apoptosis in human HCT116 cells assessed as increase in caspase-3 cleavage at 50 uM by immuno blot analysis. The test is classed as functional, cell-based. To be noted: TDE = time-dependent effect. The method in brief: as §2
The target of test [13] is Mitogen-activated protein kinase 8 (Homo sapiens) (UniProt P45983). In words: Increase in JNK1 phosphorylation at Thr183/Tyr185 residues in human HCT116 cells at 50 to 200 uM measured up to 1 hr by Western blot analysis. The test is classed as cell-based. To be noted: HCT-116. The method in brief: as §1
Sequence of Mitogen-activated protein kinase 8 (Homo sapiens) (P45983 whole entry): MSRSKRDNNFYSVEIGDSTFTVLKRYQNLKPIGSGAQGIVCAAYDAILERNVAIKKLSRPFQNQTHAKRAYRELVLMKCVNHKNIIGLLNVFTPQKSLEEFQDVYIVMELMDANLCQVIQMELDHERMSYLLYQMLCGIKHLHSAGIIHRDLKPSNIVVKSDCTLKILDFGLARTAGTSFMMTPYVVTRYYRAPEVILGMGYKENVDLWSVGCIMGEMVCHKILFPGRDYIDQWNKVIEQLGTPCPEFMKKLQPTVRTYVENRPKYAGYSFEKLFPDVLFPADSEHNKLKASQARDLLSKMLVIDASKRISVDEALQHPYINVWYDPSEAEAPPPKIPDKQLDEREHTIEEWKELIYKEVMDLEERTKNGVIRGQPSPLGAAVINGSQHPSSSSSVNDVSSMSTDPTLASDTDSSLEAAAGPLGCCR
Test [14] shares this target. In words: Increase in JNK1 phosphorylation at Thr183/Tyr185 residues in human HCT116 cells at 50 to 200 uM measured up to 12 hrs by Western blot analysis. The conditions noted are these: HCT-116. The test is classed as cell-based. In outline: as §1
Test [15] addresses Mitogen-activated protein kinase 9 (Homo sapiens) (UniProt P45984). Kind of test: Increase in JNK2 phosphorylation at Thr183/Tyr185 residues in human HCT116 cells at 50 to 200 uM measured up to 12 hrs by Western blot analysis. The test is classed as cell-based. To be noted: HCT-116. The method in brief:
as §1

For `C/C=C/C(=O)Oc1cc(O)c2c(c1)O[C@H](c1ccc(OC)c(O)c1)CC2=O`, growth in test [1] was halved (GI50) at 16.9 µM.

The molecule `COc1ccc([C@@H]2CC(=O)c3c(O)cc(OC(=O)c4ccc(C)cc4)cc3O2)cc1OC(=O)c1ccc(C)cc1` showed a GI50 in test [1] of 71.7 µM.

`COc1ccc([C@@H]2CC(=O)c3c(O)cc(OC(=O)c4ccccc4C)cc3O2)cc1OC(=O)c1ccccc1C` gave a 50% growth inhibitory concentration (GI50) in test [1] of 48.7 µM.

`COc1ccc([C@@H]2CC(=O)c3c(O)cc(OC(=O)c4ccccc4)cc3O2)cc1O` had a GI50 in test [1] of 16.5 µM.

Consider `COc1ccc([C@@H]2CC(=O)c3c(O)cc(O)cc3O2)cc1O` [HESPERETIN], for which the result in test [2] and in test [4] was Active. The Activity in [3] is 2%; in test [6] it was 9%; in test [7], 0%; in test [8], 15%. In addition, the 50% growth inhibitory concentration (GI50) in test [1] is 36.1 µM. Also, the viability at 50 µM in test [5] is 88%.

With `CCCC(=O)Oc1cc(O)c2c(c1)O[C@H](c1ccc(OC)c(OC(=O)CCC)c1)CC2=O`, growth in test [1] was halved (GI50) at 13.2 µM.

As to `CCCC(=O)Oc1cc(O)c2c(c1)O[C@H](c1ccc(OC)c(O)c1)CC2=O`, the result in test [9], in test [10], in test [13], in [14] and in test [15] was Active. Moreover, the Activity entry in [11] was “Tde”; in test [3], 5%; in [12], “Tde”; in test [6] it was 39%; in [7], 0%; in [8], 50%. In test [1], this molecule registered a GI50 of 12 µM. The viability at 50 µM in test [5] amounted to 55%.

As for `COc1ccc([C@@H]2CC(=O)c3c(O)cc(OC(=O)Cc4ccccc4)cc3O2)cc1OC(=O)Cc1ccccc1`, it took 63.9 µM to inhibit growth in test [1] by half (GI50).

In [1], `COc1ccc([C@@H]2CC(=O)c3c(O)cc(OC(=O)c4ccccc4C)cc3O2)cc1O` showed a GI50 of 22.9 µM.

For the molecule `COc1ccc([C@@H]2CC(=O)c3c(O)cc(OC(=O)/C=C/c4ccccc4)cc3O2)cc1OC(=O)/C=C/c1ccccc1`, the GI50 in [1] came to 21 µM.

`COc1ccc([C@@H]2CC(=O)c3c(O)cc(OC(=O)c4ccccc4)cc3O2)cc1OC(=O)c1ccccc1`: in test [1], the concentration for 50% growth inhibition (GI50) is 46 µM.

In the case of `COc1ccc(C(=O)Oc2cc(O)c3c(c2)O[C@H](c2ccc(OC)c(OC(=O)c4ccc(OC)cc4)c2)CC3=O)cc1`, in test [1], the GI50 was 35.7 µM.

Consider `COc1ccc([C@@H]2CC(=O)c3c(O)cc(OC(=O)C(C)(C)C)cc3O2)cc1O`, for which the GI50 in test [1] came out at 31.5 µM.
